Four molecules from ChEMBL document CHEMBL1145922, “1,2-benzisoxazole phosphorodiamidates as novel anticancer prodrugs requiring bioreductive activation” (J Med Chem, 2003) can be followed below.

Assay [1] is filed under the species Rattus norvegicus. In words: Alkylating Activity after incubation for 30 minutes in rat liver in oxic condition in absence of NADPH. The format is functional, organism-based. Put shortly:
(§1)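 Phenobarbital-induced rat liver S-9 fraction (17.9 or 18.2 mg/mL protein), substrate 2.5 mM final (added in methanol/water 50:50), NADPH 5 mM or no cofactor, 30 min at 37 °C. Hypoxic samples purged with nitrogen 15–20 min in sealed vials. Stopped with ice-cold methanol, proteins removed; alkylating activity by NBP assay, absorbance at 542 nm, mean of two experiments.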

Assay [2] is filed under the species Rattus norvegicus. In words: Alkylating Activity after incubation for 30 minutes in rat liver in oxic condition in presence of NADPH. The assay is classed as functional, organism-based. Summed up:
as §1

The species named for assay [3] is Rattus norvegicus. In words: Alkylating Activity after incubation for 30 minutes in rat liver in Hypoxic condition in absence of NADPH. The format is functional, organism-based. Put shortly:
as §1

The species entered for assay [4] is Rattus norvegicus. The experiment in a line: Alkylating Activity after incubation for 30 minutes in rat liver in Hypoxic condition in presence of NADPH. The assay is classed as functional, organism-based. Summed up: as §1
The species entered for assay [5] is Rattus norvegicus. The experiment in a line: Metabolic stability after incubation for 30 minutes in rat liver in hypoxic condition in absence of NADPH. The assay is classed as functional. Put shortly: (§2)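 Phenobarbital-induced rat liver S-9 fraction, substrate 2.5 mM final, with 5 mM NADPH or no cofactor, 30 min at 37 °C, oxic or nitrogen-purged (hypoxic). Quenched with ice-cold methanol and centrifuged; supernatant analysed by TLC densitometry (ethyl acetate/ethanol eluent) for unchanged parent, reported as % remaining, mean ± SD of three experiments.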

The species entered for assay [6] is Rattus norvegicus. In words: Metabolic stability after incubation for 30 minutes in rat liver in hypoxic condition in presence of NADPH. The format is functional. Put shortly: as §2
For assay [7], the species on record is Rattus norvegicus. In words: Metabolic stability after incubation for 30 minutes in rat liver in oxic condition in absence of NADPH. The format is functional. Summed up: as §2
The species entered for assay [8] is Rattus norvegicus. The experiment in a line: Metabolic stability after incubation for 30 minutes in rat liver in oxic condition in presence of NADPH. The assay is classed as functional. Put shortly:
as §2

A further assay relates to V79. In words: In vitro cytotoxicity against Chinese hamster lung (V-79 cells) fibroblast determined using sulforhodamine B (SRB) assay. The assay is classed as functional, cell-based. The note with it: Cricetulus griseus. Put shortly: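 V-79 Chinese hamster lung fibroblasts, about 15×10^3 cells/well, preincubated 24 h, then drug at eight concentrations for 48 h, aerobic. Fixed with cold TCA, stained with 0.4% SRB, dye solubilized in 10 mM Tris, read at 564 nm. % growth versus untreated control; first-order decay fit gives IC50. Triplicates, three experiments, mean ± SD.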
Background: Sulforhodamine B stains cellular protein and so reports cell mass.

For `COc1ccc2c(CCOP(N)(=O)N(CCCl)CCCl)noc2c1` (stereo unspecified), the Absorbance in the assay filed under Rattus norvegicus [1] was found to be 0.32; in the assay listed under Rattus norvegicus [2], 2.31; in the assay listed under Rattus norvegicus [3] it was 0.42; in the assay listed under Rattus norvegicus [4] it was 2.35. Besides, the Compound remaining in the assay filed under Rattus norvegicus [5] is listed as 79%; in the assay listed under Rattus norvegicus [6], 45%; in the assay listed under Rattus norvegicus [7], 78%; in the assay listed under Rattus norvegicus [8], 46%. The molecule further displayed an IC50 with V79 of 241 µM.
`CCc1noc2ccccc12` registered an IC50 in the assay on V79 above 2000 µM.
As to `NP(=O)(OCCc1noc2ccccc12)N(CCCl)CCCl` (stereo unspecified), the Absorbance in the assay filed under Rattus norvegicus [1] came out at 0.26; in the assay filed under Rattus norvegicus [2] it was 1.97; in the assay listed under Rattus norvegicus [3], 0.38; in the assay filed under Rattus norvegicus [4] it was 2.02. In addition, the Compound remaining in the assay filed under Rattus norvegicus [5] is 98%; in the assay filed under Rattus norvegicus [6] it was 34%; in the assay listed under Rattus norvegicus [7], 97%; in the assay listed under Rattus norvegicus [8], 33%. Moreover, the midpoint of inhibition in the assay with V79, the IC50, lay at 411 µM.
For `NP(=O)(OCCc1noc2ccc([N+](=O)[O-])cc12)N(CCCl)CCCl` (stereo unspecified), the Absorbance in the assay listed under Rattus norvegicus [3] came out at 0.85; in the assay filed under Rattus norvegicus [4] it was 2.23. For the same molecule, the Compound remaining in the assay listed under Rattus norvegicus [5] is given as 76%; in the assay filed under Rattus norvegicus [6], 1%; in the assay filed under Rattus norvegicus [7], 79%; in the assay filed under Rattus norvegicus [8] it was 1%. In addition, the IC50 with V79 amounted to 311 µM.

Broadly, the IC50 is the concentration at which inhibition is half-maximal. A higher IC50 goes with weaker potency in that assay.
